Bioassay records from PubChem.
EBV gp42 inh – inhibitors of Epstein-Barr virus glycoprotein 42; Q1HVG2; Fluorescence polarization binding assay, mP read-out; inhibition, % (tested at 21.74 µM); actives 0.42% (n = 220,000); AID 1085; in the data active means inhibition above about 50%
Target sequence (Q1HVG2 whole entry, looked up): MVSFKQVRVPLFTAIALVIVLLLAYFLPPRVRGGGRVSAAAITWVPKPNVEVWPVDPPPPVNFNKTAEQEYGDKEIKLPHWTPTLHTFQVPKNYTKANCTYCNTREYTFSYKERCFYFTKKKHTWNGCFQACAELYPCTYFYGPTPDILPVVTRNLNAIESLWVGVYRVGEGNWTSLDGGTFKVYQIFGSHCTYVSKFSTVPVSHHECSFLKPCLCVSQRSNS
IMP-1 inh – inhibitors of Pseudomonas aeruginosa IMP-1 metallo-beta-lactamase; AID 1556; actives 0.45% (n = 290,000); purified IMP-1, nitrocefin hydrolysis, epi-absorbance fluorescence; inhibition, % at 5.6 µM;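 active means inhibition above the mean plus 3 SD of all compounds in the same screening run, cut at about 4.5% in these data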;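 further: 0% = IMP-1 with DMSO and 100% = DMSO wells lacking enzyme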
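System: purified recombinant IMP-1 beta-lactamase. Medium: Zinc- and detergent-supplemented HEPES buffer, pH 7.1. Compound: one 5.6 µM dose […]. Schedule: 15 min preincubation plus 25 min reaction at 25 °C. Technique: Epi-absorbance fluorescence, 480 nm excitation, 530 nm emission.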
VIM-2 inhibitor – inhibitors of Pseudomonas aeruginosa VIM-2 metallo-beta-lactamase; purified VIM-2, nitrocefin hydrolysis, epi-absorbance fluorescence; inhibition, % at 5.6 µM; actives 0.89% (n = 290,000);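 active means inhibition above the mean of all tested compounds plus 3 SD, cutoff set per screening run, cut at about 7.5% in these data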;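 further: red hydrolysis product quenches plate fluorescence so inhibitors raise well fluorescence; 0% = enzyme with DMSO and 100% = DMSO without enzyme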
GLD-1 TGE inh – GLD-1-TGE RNA interaction inhibition (C. elegans) | Q17339 | purified GLD-1 + fluorescein TGE RNA, fluorescence polarization | inhibition, % at 5.96 µM | actives 0.44% (n = 320,000) | AID 2280;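 active means percent inhibition above a per-plate cutoff, the plate mean of test compounds plus 3 SD, cut at about 30% in these data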;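 further: 0% = DMSO wells with GLD-1 and probe and 100% = wells lacking GLD-1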
Target sequence (Q17339 whole entry, looked up): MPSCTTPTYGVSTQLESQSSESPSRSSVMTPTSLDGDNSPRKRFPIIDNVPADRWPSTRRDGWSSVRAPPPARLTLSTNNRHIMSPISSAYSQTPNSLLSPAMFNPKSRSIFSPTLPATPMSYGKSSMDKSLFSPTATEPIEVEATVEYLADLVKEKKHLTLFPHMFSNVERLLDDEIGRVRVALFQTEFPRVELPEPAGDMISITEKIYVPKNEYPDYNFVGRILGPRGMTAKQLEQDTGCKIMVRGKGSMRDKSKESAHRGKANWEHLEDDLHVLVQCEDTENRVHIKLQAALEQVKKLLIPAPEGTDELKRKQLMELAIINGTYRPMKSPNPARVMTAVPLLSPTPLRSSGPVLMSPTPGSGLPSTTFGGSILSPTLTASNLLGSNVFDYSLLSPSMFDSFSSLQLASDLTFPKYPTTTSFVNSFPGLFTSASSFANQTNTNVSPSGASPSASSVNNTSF
BCLXL inh – blocks human Bcl-xL binding to Bim BH3 peptide; inhibition, % at 10.9 µM; Q07817; GST-Bcl-xL / FITC-Bim BH3 peptide fluorescence polarization; AID 2129; actives 0.7% (n = 320,000);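 active means inhibition above the mean of all tested compounds plus 3 SD, cutoff set per campaign, cut at about 30% in these data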;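 further: 0% = DMSO wells and 100% = unlabeled Bim-BH3 peptide competitor; inhibitors lower millipolarization by displacing the labeled peptide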
MEX-5 binding – C. elegans MEX-5 TCR-2 RNA binding activity; Q9XUB2; MEX-5/FITC-TCR2 RNA binding, fluorescence polarization; active compounds read low; activity score (negative = inhibition of binding), % at 10 µM; actives 0.38% (n = 300,000); AID 1832;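 active means inhibition past about -25% in most replicates, and total fluorescence under double the plate's negative control median, limit read from the data; inconclusive means replicates evenly split on the limit, or fluorescence at least double controls; inactive means too little inhibition in most replicates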;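 further: 0% = DMSO and -100% = 5 µM competing unlabeled TCR2 RNA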
Numbers without * were called inactive; ? = inconclusive; · = not tested or not shown. Compounds with a hit are over-represented: about 2.2% of the library has one in this group of screens.

SMILES | EBV gp42 inh | IMP-1 inh | VIM-2 inhibitor | GLD-1 TGE inh | BCLXL inh | MEX-5 binding
CC(=O)c1c(C(C)=O)c(C)n(-c2ccc(C(=O)O)cc2)c1C | -13 | -3 | 0 | 0 | 4 | 0
O=C1SC(SCc2ccccc2)=N/C1=C\c1ccco1 | -19 | 2 | -3 | 6 | 20 | 0
Cc1ccccc1NC(=O)CSc1nnc(C)c2ccccc12 | · | -1 | 2 | -2 | 3 | 0
COc1ccc(Nc2nc(C)cc(C)c2C#N)cc1 | -21 | -3 | -2 | -11 | 3 | -2
CCN1/C(=C2/SC(=S)N(NC(C)=O)C2=O)Sc2ccc(OC)cc21 | · | 0 | 1 | -27 | 1 | -46*
N#Cc1c(-c2ccc(Cl)cc2)c2c([nH]c1=O)-c1ccccc1OC2 | 1 | -1 | 0 | 2 | 12 | -28*
O=C(NN1C(=O)/C(=C/C=C/c2ccco2)SC1=S)c1ccncc1 | -9 | -4 | -3 | 4 | 46* | -15
COc1cc(OC)c(OC)cc1/C=C1\Oc2cc(OCC(=O)N3Cc4ccccc4C[C@H]3C(=O)O)ccc2C1=O | · | 3 | 12* | -47 | -4 | 26
CN(C)c1ccc(C(=O)/C=C/c2cccnc2)cc1 | · | -4 | -1 | -5 | -7 | -18
C=CCN1C(=O)/C(=C2/Sc3ccc(OC)cc3N2CC)SC1=S | · | 1 | 7 | -3 | 2 | -40*
Cn1c(=O)c2c(nc(Oc3ccc4ccccc4c3)n2C)n(C)c1=O | -11 | -3 | -2 | -3 | -3 | 0
COc1ccccc1-c1cc(C2CC2)nc(N)c1C#N | -5 | 2 | 0 | 4 | 0 | 0
COc1ccc(/C=C2\Oc3cc(OCC(=O)N4CCC[C@H]4C(=O)O)ccc3C2=O)c(OC)c1 | · | -1 | 1 | -32 | -21 | 2
NS(=O)(=O)c1ccc(CCNC(=O)C2Cc3ccccc3CN2C(=O)c2ccco2)cc1 (stereo not drawn) | 2 | -6 | -3 | -5 | 4 | 1
CSCCC(NC(=O)c1ccccc1)C(=O)N1CC=C(c2ccccc2)CC1 (stereo not drawn) | · | -1 | 0 | 0 | 0 | 3
O=C1/C(=C/C=C/c2ccco2)SC(=S)N1c1ccc(O)cc1 | 9 | 1 | 0 | -10 | 14 | -1
CCn1c(=O)c(-c2cc(=O)[nH][nH]2)c(O)c2ccccc21 | -6 | -2 | 1 | 5 | 3 | -9
COc1cc(/C=C/[N+](=O)[O-])ccc1OC(=O)/C=C/c1ccc(F)cc1 | · | -1 | 0 | -3 | 4 | -2
CCN(CC)S(=O)(=O)c1ccc(N2CCOCC2)c(NC(=O)COc2ccccc2C)c1 | · | · | · | 3 | 2 | ·
CC(C)n1nccc1NC(=O)Nc1ccccc1 | · | 9.1* | 0 | 1 | 0 | 3
COc1ccc(S(=O)(=O)N2CCCCCC2)cc1C(=O)OCC(=O)NC1CCS(=O)(=O)C1 (stereo not drawn) | · | · | · | -6 | · | ·
C=CCOc1nc2c(c(=O)n(C)c(=O)n2C)n1C | 2 | -1 | -1 | 0 | 36* | -1
COc1ccc(N2CC(C(=O)N3CCN(c4ccccc4OC)CC3)CC2=O)cc1 (stereo not drawn) | · | -2 | -4 | 4 | 2 | 0
COc1ccccc1N1CC(C(=O)OCC(=O)Nc2c(C)cccc2C)CC1=O (stereo not drawn) | · | -3 | -1 | 4 | 0 | 0
Cc1nc(SCC(=O)c2ccccc2)c(C#N)c(-c2ccco2)c1C(=O)NCc1ccco1 | -49 | 5.0* | 6 | 2 | 6 | 2
SMILES | EBV gp42 inh | IMP-1 inh | VIM-2 inhibitor | GLD-1 TGE inh | BCLXL inh | MEX-5 binding
O=[N+]([O-])c1cc(Br)c(O)c(/C=N/Nc2nnnn2-c2cccc3ccccc23)c1 | 11 | 4.8* | -3 | 6 | -5 | -1
Cc1ccc(C)c(S(=O)(=O)N2CCN(C(=O)Cn3[nH]c(=O)c4ccccc4c3=O)CC2)c1 | · | · | · | 6 | 3 | 4
O=C1SC(SCc2ccccc2)=N/C1=C\c1ccc(C(=O)O)cc1 | -16 | 1 | -2 | 0 | 4 | -58*
CCS(=O)(=O)c1nc(S(=O)(=O)c2ccc(C)cc2)c(N2CCN(C)CC2)s1 | · | -3 | 0 | 0 | 0 | 3
CC(C)C(C(=O)O)N1C(=O)/C(=C/C=C/c2ccco2)SC1=S (stereo not drawn) | 6 | 5.8* | -1 | 6 | 71* | -35*
CCCCN1C(=O)/C(=C2/Sc3ccc(OC)cc3N2CC)SC1=S | · | 0 | 2 | -3 | 2 | -26*
CC(C)C[C@@]12C(=O)N(c3cccc(Br)c3)C(=O)N1[C@H](c1ccc(F)cc1)[C@@H]1C(=O)N(C3CCCCC3)C(=O)[C@@H]12 | · | · | · | -5 | 1 | 1
Cc1ccc(-n2c(SCC(=O)Nc3ccc(Cl)cc3)nc(O)cc2=O)cc1 | · | -1 | 0 | 0 | -2 | -1
COc1cnc(SC)nc1Nc1ccc(C#N)cc1 | -14 | -3 | 9.1* | -1 | 5 | 1
NS(=O)(=O)c1ccc(CCNc2nc(CN3CCOCC3)nc3sc4c(c23)CCC4)cc1 | · | -3 | 3 | 2 | -3 | -6
CC(C)N1CC(O)=C(c2nc3ccccc3c(=O)[nH]2)C1=N | -26 | -4 | 10* | 4 | -2 | -4
Cc1ccc(C)n1-c1ccc(C(=O)O)cc1 | -7 | -6 | -3 | 5 | 11 | -50*
Cn1c(=O)c2c(nc(Oc3ccccc3Br)n2C)n(C)c1=O | · | -3 | 10.0* | · | · | -2
CC(C)n1nccc1NS(=O)(=O)c1ccccc1 | · | · | · | -3 | 3 | ·
Cc1c(CCC(=O)O)c(=O)oc2c(C)c3occ(-c4ccc(Cl)cc4)c3cc12 | · | 5.3* | 7 | · | · | -5
COCCOC(=O)c1c(C)nc(SCC(=O)Nc2ccc(OC)cc2)c(C#N)c1-c1ccco1 | -2 | -1 | -1 | -3 | 6 | -1
COC(=O)c1c(C)oc2c1cc(NS(=O)(=O)c1ccc(C(=O)O)cc1)c1ccccc12 | · | 7.3* | 0 | 6 | 8 | -5
CN(C)c1ccc(/C=C/C(=O)c2cccc(Br)c2)cc1 | 144* | 8.3* | 6 | -21 | 46* | ?
COc1ccc(-c2cc(C3CC3)nc(N)c2C#N)cc1 | · | -1 | 8.8* | 1 | 1 | 1
Cn1c(=O)c(-c2cc(=O)[nH][nH]2)c(O)c2ccccc21 | -4 | -3 | 2 | -6 | 1 | -30*
Cc1nc(NCCc2ccc(S(N)(=O)=O)cc2)c2c3c(sc2n1)CCC3 | -13 | -3 | 7.9* | -9 | -5 | 3
COc1ccccc1C(=O)NCCC(=O)NC1CCCCCC1 | · | · | · | 0 | · | ·
CC1COc2ccccc2N1S(=O)(=O)c1cc(Cl)ccc1Cl (stereo not drawn) | · | -2 | -3 | 6 | 8 | 3
NS(=O)(=O)c1ccc(NC(=O)C2Cc3ccccc3CN2C(=O)c2ccco2)cc1 (stereo not drawn) | · | 0 | -6 | -1 | 38* | -1
